Results: paper PMC3563241 (Nuclear medicine and biology, 2012)
Several values for one entry are separate records, joined by “and”; a condition that tells them apart may be missing. Equal values may be shown once.

Columns and labels:
integrin α4β1 (VLA-4) = integrin α4β1 (VLA-4) (Mus musculus, UniProt P09055+Q00651); assay: Saturation binding assay in B16F10 melanoma cells; settings: 4 °C, 2 h, 0.1–80 nM
Outline: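 Binding medium was HBSS with 0.1% BSA and 1 mM Mn²⁺. Nonspecific binding was measured with 12 μg unlabelled ligand. After 2 h on ice, cells were rinsed, lysed in 0.5% SDS and gamma-counted. Counts were normalised to BCA protein, n=3 per point.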

[1] = Biodistribution studies in B16F10 tumor-bearing mice; assay type: in vivo, C57BL/6 mice; settings: C57BL/6, mouse, iv, total radioactivity; for tissue uptake at 2 h: 14 μCi (14 ng); for tissue to tissue ratio at 2 h: 14 ng
Outline: (§1)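 Subcutaneous B16F10 tumours (1 × 10⁷ cells in PBS:Matrigel 1:1) grown 14–21 d in 7-wk-old C57BL/6 mice. Mice (n = 5/group) were given the ⁶⁴Cu-labelled conjugate i.v., 14 μCi (14 ng; 1000 μCi/μg); the blocking group's dose was premixed with 50 μg unlabelled ligand. Animals were killed at 2 h, and tissues and tumour were weighed and gamma-counted. %ID/g was decay-corrected against an injected-dose standard; mean±SD.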

[2] = system: B16F10 tumor-bearing mice; assay: as above; assay type: in vivo, C57BL/6 mice; settings: 2 h, co-administered with excess cold LLP2A (50 μg)
Outline: as §1

[3] = system: B16F10 tumor-bearing mice; assay: Small animal PET/CT imaging of B16F10 tumor-bearing mice; assay type: in vivo, C57BL/6 mice; settings: 2 h post-injection
Outline: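 Mice bearing B16F10 tumours received the ⁶⁴Cu-labelled conjugate by tail vein, 100 μCi (667 ng); half of the doses were premixed with 100 μg unlabelled ligand. PET/CT was done at 2 and 24 h under 1–2% isoflurane, with 15 or 30 min static scans and MAP reconstruction. CT-guided ROIs gave maximum SUV (nCi/mL × weight/injected dose), and tumour:background ratios were taken from MIP images (n = 2).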

[4] = system: B16F10 tumor-bearing mice; settings: 2 h post-injection, 5 μCi (12.5 ng); previously published data; cited from earlier work

Sequence of integrin α4β1 (VLA-4) (Q00651 41-1039): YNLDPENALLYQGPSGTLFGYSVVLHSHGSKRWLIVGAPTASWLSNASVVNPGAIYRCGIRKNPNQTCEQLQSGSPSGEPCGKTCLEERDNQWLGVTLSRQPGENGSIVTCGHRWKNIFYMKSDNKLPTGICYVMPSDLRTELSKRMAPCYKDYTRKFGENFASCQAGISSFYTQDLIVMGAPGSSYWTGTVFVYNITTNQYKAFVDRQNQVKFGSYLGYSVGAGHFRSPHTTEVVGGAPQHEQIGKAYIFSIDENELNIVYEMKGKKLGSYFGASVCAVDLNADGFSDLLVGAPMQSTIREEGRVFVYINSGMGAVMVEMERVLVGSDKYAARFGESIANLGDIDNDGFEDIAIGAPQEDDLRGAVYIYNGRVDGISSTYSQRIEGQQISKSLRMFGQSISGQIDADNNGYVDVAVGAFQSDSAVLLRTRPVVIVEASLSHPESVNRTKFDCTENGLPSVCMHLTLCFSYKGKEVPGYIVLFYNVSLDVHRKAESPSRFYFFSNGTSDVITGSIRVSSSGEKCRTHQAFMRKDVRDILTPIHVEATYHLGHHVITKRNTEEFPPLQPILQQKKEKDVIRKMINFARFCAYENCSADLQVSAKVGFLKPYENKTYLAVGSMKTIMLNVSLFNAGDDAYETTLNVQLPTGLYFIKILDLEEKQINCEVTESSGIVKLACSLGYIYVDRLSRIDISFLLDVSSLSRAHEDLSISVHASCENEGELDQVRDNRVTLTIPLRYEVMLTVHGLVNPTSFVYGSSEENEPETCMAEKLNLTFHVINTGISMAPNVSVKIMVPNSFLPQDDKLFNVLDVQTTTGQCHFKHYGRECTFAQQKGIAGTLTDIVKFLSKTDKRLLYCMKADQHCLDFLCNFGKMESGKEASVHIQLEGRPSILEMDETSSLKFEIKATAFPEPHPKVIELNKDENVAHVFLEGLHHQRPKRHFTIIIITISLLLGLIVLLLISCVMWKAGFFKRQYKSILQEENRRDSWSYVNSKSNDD
Sequence of integrin α4β1 (VLA-4) (P09055 21-798): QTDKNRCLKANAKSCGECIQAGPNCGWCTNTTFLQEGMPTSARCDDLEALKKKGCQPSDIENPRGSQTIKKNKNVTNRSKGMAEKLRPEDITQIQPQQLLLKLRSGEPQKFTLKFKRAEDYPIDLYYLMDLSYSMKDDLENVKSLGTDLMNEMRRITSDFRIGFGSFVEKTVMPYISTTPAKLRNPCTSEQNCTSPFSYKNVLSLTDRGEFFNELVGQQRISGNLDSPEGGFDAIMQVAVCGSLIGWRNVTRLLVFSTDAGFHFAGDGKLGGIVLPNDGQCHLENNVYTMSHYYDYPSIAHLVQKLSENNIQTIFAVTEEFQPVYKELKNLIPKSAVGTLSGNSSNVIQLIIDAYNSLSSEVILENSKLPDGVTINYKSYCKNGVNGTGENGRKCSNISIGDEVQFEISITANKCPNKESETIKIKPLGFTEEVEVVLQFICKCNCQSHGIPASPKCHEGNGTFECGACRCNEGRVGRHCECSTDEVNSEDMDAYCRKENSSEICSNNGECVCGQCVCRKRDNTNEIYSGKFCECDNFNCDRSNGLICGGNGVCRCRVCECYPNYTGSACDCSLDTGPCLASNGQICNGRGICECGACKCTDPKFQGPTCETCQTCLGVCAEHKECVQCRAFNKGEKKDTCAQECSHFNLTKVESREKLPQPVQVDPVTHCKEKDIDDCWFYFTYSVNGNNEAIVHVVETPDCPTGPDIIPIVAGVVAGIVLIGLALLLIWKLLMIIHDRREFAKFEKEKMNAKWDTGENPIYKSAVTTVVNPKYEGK

Structure (SMILES) | receptor concentration (Bmax) (integrin α4β1 (VLA-4)) | tissue uptake at 2 h ([1]; bone) [%ID/g] | tissue uptake at 2 h ([1]; kidney) [%ID/g] | tissue uptake at 2 h ([1]; liver) [%ID/g] | tissue uptake at 2 h ([1]; marrow) [%ID/g] | tissue uptake at 2 h ([1]; spleen) [%ID/g] | tissue to tissue ratio at 2 h ([1]; tumor / blood) | tissue to tissue ratio at 2 h ([1]; tumor / muscle) | tissue uptake at 2 h ([1]; tumor) [%ID/g] | Radiotracer uptake in tumor, spleen and bone in the presence of blocking agent [2] | Fold higher tumor to background ratio than ^64Cu-CB-TE2A-LLP2A [3] | Tumor to blood ratio [4] | Tumor to muscle ratio [4]
Cc1ccccc1NC(=O)Nc1ccc(CC(=O)N[C@@H](CCCCNC(=O)/C=C/c2cccnc2)C(=O)N[C@@H](CCCC(=O)O)C(=O)NC2(C(=O)NCCOCCOCCNC(=O)CCC(=O)NCCOCCOCCNC(=O)CCC(=O)N[C@@H](CCCCNC(=O)CN3CCCN4CCN(CCCN(CP(=O)(O)O)CC4)CC3)C(N)=O)CCCCC2)cc1 [^64Cu-CB-TE1A1P-LLP2A, metal not drawn] | 471 fmol/mg and 471 ± 14 fmol/mg | 6.2 ± 1.7 | 3.2 ± 0.4 | 2.3 ± 0.3 | 32.6 ± 19 | 17.9 ± 2.3 | 19.5 ± 3 | 13 ± 1.4 | 11.4 ± 2.3 | significantly reduced | more than 2 fold |  | 
Cc1ccccc1NC(=O)Nc1ccc(CC(=O)N[C@@H](CCCCNC(=O)/C=C/c2cccnc2)C(=O)N[C@@H](CCCC(=O)O)C(=O)NC2(C(=O)NCCOCCOCCNC(=O)CCC(=O)NCCOCCOCCNC(=O)CCC(=O)N[C@@H](CCCCNC(=O)CN3CCCN4CCN(CCCN(CC(=O)O)CC4)CC3)C(N)=O)CCCCC2)cc1 [^64Cu-CB-TE2A-LLP2A, metal not drawn, reference compound] | 304 fmol/mg and 304 ± 18 fmol/mg |  |  |  |  |  |  |  |  |  |  | 4.2 ± 1.4 | 5.5 ± 0.9
